Source: ChEMBL document CHEMBL2062492 (ACS Med Chem Lett, 2012)
Activity calls are given as the source filed them. The calls are words filed in the database; no cut-off is given here.

How the values were obtained:
[1] = test system: MCF7; experiment: Growth inhibition of human MCF7 cells at 10^-6 M after 5 days relative to control; type: functional; settings: MCF7, 120 h, read-out: GI
Summary of the method: (§1)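 Cell survival assay on ER+ MCF-7 or T47D cells treated at fixed concentrations of 10–7 M and 10–6 M. 4-OHT-treated cells served as positive control. Growth inhibition is expressed as percent relative to survival.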

[2] = test system: MCF7; experiment: Growth inhibition of human MCF7 cells at 10^-7 M after 5 days relative to control; type: functional; settings: MCF7, 120 h, read-out: GI; summary of the method: as §1
[3] = test system: MDA-MB-231; experiment: Cytotoxicity against human MDA-MB-231 cells assessed as cell survival at 10^-7 M relative to vehicle-treated control; type: functional; settings: for viability at 0.1 µM: read-out: Survival
Summary of the method: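 MDA-MB-231 used as the ER-negative breast cancer line, tested at 10–7 M alongside MCF-7 cells. Read-out is survival ratio versus control.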

[4] = test system: MCF7; experiment: Cytotoxicity against human MCF7 cells after 5 days; type: functional, cell-based; settings: MCF7, 120 h
[5] = Half life of the compound in human MCF7 cells at 10^-6 M by HPLC-MS/MS analysis; type: ADME, cell-based
[6] = test system: MCF7; experiment: Metabolic stability in human MCF7 cells assessed as compound remaining by LC-MS/MS analysis; type: ADME, cell-based
[7] = test system: T47D; experiment: Cytotoxicity against human T47D cells after 5 days; type: functional, cell-based; settings: 120 h
[8] = test system: T47D; experiment: Growth inhibition of human T47D cells at 10^-6 M after 5 days relative to control; type: functional; settings: 120 h, read-out: GI; summary of the method: as §1
[9] = test system: T47D; experiment: Metabolic stability in human T47D cells assessed as compound remaining by LC-MS/MS analysis; type: ADME, cell-based
Summary of the method: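 Culture medium from MCF-7 or T47D cells incubated with prodrug was analysed for both intact prodrug and released 4-OHT. Results are reported as relative chromatographic peak areas (% of total for prodrug versus 4-OHT).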

[10] = test system: MCF7; experiment: Drug uptake in human MCF7 cells at 10^-6 M after 6 days by HPLC-MS/MS analysis; type: ADME, cell-based; settings: mcf7, 144 h, 1 µM
Summary of the method: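 Uptake is estimated indirectly. Drug remaining in the culture medium was measured after 6 days of incubation with MCF-7 cells.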

[11] = test system: MCF7; experiment: Ratio of 4-hydroxytamoxifen IC50 to compound IC50 for human MCF7 cells; type: functional
[12] = test system: T47D; experiment: Growth inhibition of human T47D cells at 10^-7 M after 5 days relative to control; type: functional; settings: 120 h, read-out: GI
Summary of the method: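 Cell survival assay in ER+ T47D breast cancer cells dependent on estrogen for growth. Compounds tested at 10–7 and 10–6 M, with 4-OHT as positive control. Read-out is % growth inhibition from survival relative to control.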

[13] = test system: MCF7; experiment: Ratio of tamoxifen IC50 to compound IC50 for human MCF7 cells; type: functional

Structure (SMILES)	inhibition of growth at 1 µM [1] [%]	inhibition of growth at 0.1 µM [2] [%]	viability at 0.1 µM [3] [%]	IC50 [4] [µM]	half-life at 1 µM [5] [h]	Stability [6] [%]	Activity [3]	IC50 [7] [µM]	inhibition of growth at 1 µM [8] [%]	Stability [9] [%]	Drug uptake [10]	Ratio IC50 [11]	inhibition of growth at 0.1 µM [12] [%]	Ratio IC50 [13]
CC/C(=C(\c1ccccc1)c1ccc(OCCN(C)C)cc1)c1ccccc1 [TAMOXIFEN]	52	18	> 95											
CC/C(=C(/c1ccc(OCCN(C)C)cc1)c1ccc(B(O)O)cc1)c1ccccc1	75	51		0.042	96	30.4	inactive	0.228	54	20.9	Active			
CC/C(=C(/c1ccc(OCCN(C)C)cc1)c1ccc([B-](F)(F)F)cc1)c1ccccc1.[K+]	76	59		0.00626	84		inactive	0.26	50		Active			
CC/C(=C(/c1ccc(OCCN(C)C)cc1)c1ccc(B2OC(C)(C)C(C)(C)O2)cc1)c1ccccc1	63	52		0.148	89		inactive	0.144	60		Active	0.2		
CCC(=C(c1ccc(O)cc1)c1ccc(OCCN(C)C)cc1)c1ccccc1	63	56	> 95	0.0291				0.21			Active		51	30
